Measurements from publication PMC8001668 (International Journal of Nanomedicine, 2021).

Columns and labels:
[1] = tested on: MDA-MB-231 cells; test: In vitro cytotoxicity, MTT assay; format: cell-based, Human; conditions: for IC50: Homo sapiens
[2] = tested on: MCF-7 cells; test: In vitro cytotoxicity, MTT assay; format: cell-based, Human; conditions: for IC50: Homo sapiens
[3] = Plasma pharmacokinetics; format: in vivo; conditions: SD rats plasma, intraperitoneal, free group received DAS + ROZ
How it was run: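 Female SD rats (5 per group) got an intraperitoneal dose of either the free two-drug combination or the micelle formulation, at 5 mg/kg of the kinase inhibitor. Blood (0.3 mL) was taken from 0 min to 24 h and spun at 4000 rpm for 10 min. Plasma (100 µL) was mixed with methanol (300 µL) plus diclofenac sodium internal standard, spun, and analysed by HPLC. Parameters were derived from the concentration–time data.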

[4] = tested on: MDA-MB-231 cells; test: Transwell migration experiment; format: cell-based, Human; conditions: 24 h treatment
[5] = tested on: MCF-7 cells; test: Transwell migration experiment; format: cell-based, Human; conditions: 24 h treatment

SMILES	IC50 ([1]; MDA-MB-231, 24 h) [µM]	IC50 ([1]; MDA-MB-231, 48 h) [µM]	IC50 ([2]; MCF7, 24 h) [µM]	IC50 ([2]; MCF7, 48 h) [µM]	AUC0-∞ of DAS ([3]; DAS 5 mg/kg) [ng·h/mL]	AUC0–24 of DAS ([3]; DAS 5 mg/kg) [ng·h/mL]	cell survival rate ([1]; MDA-MB-231 cells, 24 h incubation)	cell survival rate ([2]; MCF-7 cells, 24 h incubation)	number of cells penetrating the membrane (migration) [4]	number of cells penetrating the membrane (migration) [5]	AUC0–24 of ROZ ([3]; DAS dose 5 mg/kg) [ng·h/mL]	AUC0–∞ of ROZ ([3]; DAS dose 5 mg/kg) [ng·h/mL]
Cc1nc(Nc2ncc(C(=O)Nc3c(C)cccc3Cl)s2)cc(N2CCN(CCO)CC2)n1 [DAS, Dasatinib]	73.6 ± 3.8	64.7 ± 2.63	52 ± 6.83	31.2 ± 2.8	2380 ± 1120	2260 ± 930	–	–	–	–	–	–
CN(CCOc1ccc(CC2SC(=O)NC2=O)cc1)c1ccccn1 (centres unmarked) [ROZ, rosiglitazone]	–	259 ± 27.5	–	102 ± 6.2	–	–	higher than 90%	higher than 90%	significantly reduced	significantly reduced	41060 ± 10850	41340 ± 10680
